5 compounds from ChEMBL document CHEMBL1287662, “Potent neuroprotective role of novel melatonin derivatives for management of central neuropathy induced by acrylamide in rats” (2010) can be followed below.

Active and inactive are the calls of the source. No cut-off for these calls is given here.

For assay [1], the system named is Rattus norvegicus. Description: Neuroprotective activity in Sprague-Dawley rat assessed as protection against acrylamide-induced decrease in dopamine level at 50 mg/kg, ip administered 10 mins before acrylamide challenge for 3 days per week […] by spectrofluorometrically (reference value: -16%). Format: functional. The arrangement: scale not given: the % may be the effect or the level left. Conditions: route intraperitoneal.

The test system of assay [2] is Rattus norvegicus. The assay is described as follows: Neuroprotective activity in Sprague-Dawley rat assessed as protection against acrylamide-induced decrease of creatine kinase level at 50 mg/kg, ip administered 10 mins before acrylamide challenge for 3 days per week for 3 weeks by spectrofluorometrically (reference value: -73%). Conditions: route intraperitoneal. The arrangement: scale not given: the % may be the effect or the level left.

Assay [3] deals with Rattus norvegicus. Description: Neuroprotective activity in Sprague-Dawley rat assessed as protection against acrylamide-induced decrease in adrenaline level at 50 mg/kg, ip administered 10 mins before acrylamide challenge for 3 days per week […] by ELISA (reference value: -40%). The format is functional. Further details: scale not given: the % may be the effect or the level left. Conditions: route intraperitoneal. For orientation: An ELISA detects its analyte on a solid surface through an enzyme-linked reagent.

Assay [4] has as its system Rattus norvegicus. Description: Neuroprotective activity in Sprague-Dawley rat assessed as protection against acrylamide-induced decrease of glutathione peroxidase level at 50 mg/kg, ip administered 10 mins before acrylamide challenge for 3 days per week for 3 weeks by spectrofluorometrically (reference value: -43%). Further details: scale not given: the % may be the effect or the level left. As to conditions: route intraperitoneal.

Assay [5] concerns Rattus norvegicus. The assay is described as follows: Neuroprotective activity in Sprague-Dawley rat assessed as protection against acrylamide-induced increase of malondialdehyde level at 50 mg/kg, ip administered 10 mins before acrylamide challenge for 3 days per week […] by spectrofluorometrically (reference value: 31%). Format: functional. As to conditions: route intraperitoneal.

Assay [6] concerns Rattus norvegicus. The assay is described as follows: Neuroprotective activity in Sprague-Dawley rat assessed as protection against acrylamide-induced decrease of superoxide dismutase level at 50 mg/kg, ip administered 10 mins before acrylamide challenge for 3 days per week for 3 weeks by spectrofluorometrically (reference value: -32%). Further details: scale not given: the % may be the effect or the level left. As to conditions: route intraperitoneal.

Assay [7] concerns Rattus norvegicus. The assay is described as follows: Neuroprotective activity in Sprague-Dawley rat assessed as protection against acrylamide-induced decrease of glutathione level at 50 mg/kg, ip administered 10 mins before acrylamide challenge for 3 days per week […] by spectrofluorometrically (reference value: -27%). Format: functional. The arrangement: scale not given: the % may be the effect or the level left. As to conditions: route intraperitoneal.

For assay [8], the system named is Rattus norvegicus. Description: Neuroprotective activity in Sprague-Dawley rat assessed as protection against acrylamide-induced increase of LDH level at 50 mg/kg, ip administered 10 mins before acrylamide challenge for 3 days per week for 3 weeks by spectrofluorometrically (reference value: 67%). Conditions: route intraperitoneal.
In assay [9] the test system is Rattus norvegicus. The assay is described as follows: Neuroprotective activity in Sprague-Dawley rat assessed as protection against acrylamide-induced decrease in noradrenaline level at 50 mg/kg, ip administered 10 mins before acrylamide challenge for 3 days per week […] by ELISA (reference value: -21%). Format: functional. Further details: scale not given: the % may be the effect or the level left. Conditions: route intraperitoneal.

Assay [10] deals with Rattus norvegicus. The assay is described as follows: Neuroprotective activity in Sprague-Dawley rat assessed as protection against acrylamide-induced neuronal damage at 50 mg/kg, ip administered 10 mins before acrylamide challenge for 3 days per week for 2 weeks by histopathology analysis. Format: functional, organism-based. Further details: dose 50 mg/kg. Conditions: in the assay text read “for 3 weeks” for “for 2 weeks”. The method, boiled down:
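Rats (n = 10 per group) given agent at 50 mg/kg i.p. in 2% Tween 10 min before ACR at 50 mg/kg i.p., 3 days/week for 3 weeks. Brain tissue examined by light photomicrography for neuronal morphology (dark neurons, chromatin clumping, vacuoles), compared with control and ACR-only rats.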

As for `COc1ccc2c(c1)c(CCNC(C)=O)cn2CN1CCOCC1`, the Activity in assay [1] is 19%; in assay [2], 30%; in assay [3], 65%; in [4], 11%; in assay [5] it was -21%; in assay [6], 77%. The Activity in assay [7] is given as 27%; in assay [8], -55%; in assay [9], 28%.

Consider `COc1ccc2c(c1)c(CCNC(C)=O)c1sc(-c3c(C(C)=O)nn(-c4ccccc4)c3N)nn12`, for which the Activity in assay [1] is reported as 10%; in assay [2], 6%; in assay [3], 60%; in assay [4] it was 5%; in assay [5] it was -19%; in assay [6] it was 65%. Moreover, the Activity is given as 27% in assay [7], -45% in assay [8] and 14% in assay [9].

Regarding `COc1ccc2[nH]cc(CCNC(C)=O)c2c1` [MELATONIN], the Activity in assay [1] is reported as 33%; in [2], 59%; in assay [3], 67%; in assay [4], 38%; in assay [5], -22%; in assay [6], 135%. The Activity was 82% in [7], -65% in [8] and 32% in assay [9]. In assay [10], the result was Active.

In the case of `COc1ccc2c(c1)c(CCNC(C)=O)c1sc(C3=C(c4ccccc4)CC(=N)C(C#N)=C3N)nn12`, the Activity in [1] is 11%; in assay [2], 18%; in assay [3], 63%; in assay [4], 8%; in assay [5], -20%; in assay [6], 71%. Further, the Activity in assay [7] is reported as 27%; in [8], -47%; in assay [9] it was 28%.

With `COc1ccc2c(c1)c(CCNC(C)=O)cn2-c1c[nH]nc1-c1ccccc1`, the Activity in assay [1] is reported as 3%; in [2] it was 6%; in assay [3], 60%; in assay [4] it was 3%; in [5], -17%; in [6], 41%. For the same compound, the Activity in [7] is on record as 9%; in assay [8], -40%; in [9] it was 11%.
